Experiments:
HFF [1] = test: Half-maximal cytotoxic concentration in human foreskin fibroblast (HFF) cells; format: functional
Summary of the method: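 Primary HFF cells seeded at 2.5 × 10^4/well in 96-well plates 24 h ahead. Exposed 7 d at 37 °C to drug in MEM/2% FBS, 1:5 serial dilutions, final 100 to 0.032 µg/mL.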

HFF [2] = test: Effective concentration required to inhibit cowpox virus plaque formation in human foreskin fibroblast (HFF) cells; format: functional, cell-based
HFF [3] = test: Ratio of Effective concentration to inhibit vaccinia virus plaque formation to that of half maximal cytotoxic concentration in human foreskin fibroblast (HFF) cells; format: functional
HFF [4] = test: Ratio of Effective concentration to inhibit cowpox virus plaque formation to that of half maximal cytotoxic concentration in human foreskin fibroblast (HFF) cells; format: functional
HFF [5] = test: Effective concentration required to inhibit vaccinia virus plaque formation in human foreskin fibroblast (HFF) cells; format: functional, cell-based

Structure (SMILES)	CC50 (HFF [1]) [µM]	EC50 (HFF [2]) [µM]	SI (HFF [3])	SI (HFF [4])	EC50 (HFF [5]) [µM]
NC(=S)/N=N/c1c(O)[nH]c2ccccc12	> 454	60	>32	>7.6	14
Nc1ccn(C[C@@H](CO)OCP(=O)(O)O)c(=O)n1.O.O [CIDOFOVIR]	> 317	38	>12	>8.3	27
CN1C(=O)/C(=N\NC(N)=S)c2ccccc21 [METHISAZONE]	> 427	14	>129	>31	3.3

From ChEMBL document CHEMBL1143612, “Combinatorial optimization of isatin-beta-thiosemicarbazones as anti-poxvirus agents” (J Med Chem, 2005)
